Assay results as given in article PMC8602434 (Drugs in R&D, 2021).

Legend:
Format in all cases: in vivo
[1] = Mouse pharmacokinetics, single sc or iv dose, plasma LC-MS; details: for AUC∞: plasma LC-MS
[2] = Rat 28-day toxicology study with toxicokinetic analysis, sc
Procedure, shortened: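 Male and female CD Sprague Dawley rats (233–264 g male, 172–201 g female). 28-day toxicology study (70 per sex) with daily sc dosing at 0, 1.0, 5.0 or 25.0 mg/kg/day. Blood drawn via sublingual vein, three animals per sex per dose at each time point. Noncompartmental analysis of mean concentration–time data gave AUClast, Cmax, tmax and t½.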

[3] = Healthy volunteers, multiple-dose arm, sc once daily for 7 days; details: human
Procedure, shortened: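 Double-blind, placebo-controlled abdominal sc dosing once daily for 7 days: 1.0 or 3.0 mg, cohorts of 10 (8 active, 2 placebo). Serial blood on Day 1 (predose to 24 h), peak/trough on Days 2–6, Day 7 (predose to 16 h), then to 48 h after last dose. Validated bioanalytical method. Noncompartmental: Day 7 values as steady state, AUCτ, accumulation ratio. AEs recorded.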

[4] = 1.0 mg sc once daily, Day 7, geometric mean, n=5
[5] = 1.0 mg sc once daily, Day 7, median, n=5
[6] = 1.0 mg sc once daily, Day 7, median, n=8
[7] = 3.0 mg sc once daily, Day 1, geometric mean, n=7
[8] = 3.0 mg sc once daily, Day 1, geometric mean, n=8
[9] = 3.0 mg sc once daily, Day 1, median, n=7
[10] = 3.0 mg sc once daily, Day 1, median, n=8
[11] = 3.0 mg sc once daily, Day 7, geometric mean, n=8
[12] = 3.0 mg sc once daily, Day 7, mean (SD), n=8
[13] = 3.0 mg sc once daily, Day 7, median, n=6
[14] = 3.0 mg sc once daily, Day 7, median, n=8

F (bioavailability) ([1]; 1 mg/kg sc versus iv): 0.63
t½ ([1]; single 1 mg/kg iv): 12 min
AUC∞ ([1]; single 1 mg/kg iv): 753 ng·h/mL
Cmax ([1]; single 1 mg/kg sc): 703 ng/mL
tmax ([1]; single 1 mg/kg sc): 4.98 min
t½ ([1]; single 1 mg/kg sc): 15.6 min
AUC∞ ([1]; single 1 mg/kg sc): 476 ng·h/mL
Cmax ([1]; single 3 mg/kg sc): 2440 ng/mL
tmax ([1]; single 3 mg/kg sc): 15 min
t½ ([1]; single 3 mg/kg sc): 30 min
AUC∞ ([1]; single 3 mg/kg sc): 1727 ng·h/mL
t½ ([3]; 1.0 mg sc once daily, Day 1, geometric mean, n=6): 246 min
CL/F ([3]; 1.0 mg sc once daily, Day 1, median, n=6): 20.2 L/h
AI (accumulation index) [3, 4]: 1.1
t½ [3, 4]: 402 min
AUCτ ([3]; 1.0 mg sc once daily, Day 7, geometric mean, n=8): 51.2 ng·h/mL
AI (accumulation index) ([3]; 1.0 mg sc once daily, Day 7, mean (SD), n=5): 1.1 (0.1)
AUCτ ([3]; 1.0 mg sc once daily, Day 7, mean (SD), n=8): 52.9 (15.0) ng·h/mL
AI (accumulation index) [3, 5]: 1.1
AUC∞ [3, 5]: 51.8 ng·h/mL
Vd/Fss [3, 5]: 174 L
AUCτ [3, 6]: 48.3 ng·h/mL
tmax [3, 6]: 30 min
AUC∞ [3, 7]: 169.0 ng·h/mL
AUC∞/dose [3, 7]: 56.5 ng·h/mL/mg
Cmax [3, 8]: 53.7 ng/mL
Cmax/dose [3, 8]: 17.9 ng/mL/mg
AUC∞/dose ([3]; 3.0 mg sc once daily, Day 1, mean (SD), n=7): 57.2 (10.2) ng·h/mL/mg
Cmax/dose ([3]; 3.0 mg sc once daily, Day 1, mean (SD), n=8): 18.1 (3.2) ng/mL/mg
AUC∞ [3, 9]: 159.0 ng·h/mL
AUC∞/dose [3, 9]: 53.0 ng·h/mL/mg
CL/F [3, 9]: 18.9 L/h
t½ [3, 9]: 576 min
AUC0–t [3, 10]: 145.0 ng·h/mL
Cmax [3, 10]: 50.0 ng/mL
AI (accumulation index) ([3]; 3.0 mg sc once daily, Day 7, geometric mean, n=6): 1.4
AUCτ [3, 11]: 174.0 ng·h/mL
AUCτ/dose [3, 11]: 58.1 ng·h/mL/mg
Cmax/dose [3, 11]: 19.1 ng/mL/mg
AI (accumulation index) ([3]; 3.0 mg sc once daily, Day 7, mean (SD), n=6): 1.4 (0.2)
AUCτ [3, 12]: 177.0 (36.0) ng·h/mL
AUCτ/dose [3, 12]: 59.1 (12.0) ng·h/mL/mg
Cmax/dose [3, 12]: 19.5 (4.52) ng/mL/mg
AI (accumulation index) [3, 13]: 1.3
AUC∞ [3, 13]: 200.0 ng·h/mL
AUCτ [3, 14]: 171.0 ng·h/mL
AUCτ/dose [3, 14]: 57.1 ng·h/mL/mg
Dose linearity for AUC∞ and Cmax ([3]; multiple-dose arm): inconclusive
Intact drug excreted in the urine ([3]; multiple-dose arm): ≤ 1%
Time after dosing at which Cmax was generally reached (tmax) ([3]; multiple-dose arm): 15 to 45 min
SMILES: CCCC[C@H](NC(C)=O)C(=O)N[C@H]1CCC(=O)NC[C@@H](C(=O)N[C@@H](Cc2c[nH]c3ccccc23)C(N)=O)NC(=O)[C@H](CCCNC(=N)N)NC(=O)[C@@H](Cc2ccccc2)NC(=O)[C@H](Cc2c[nH]cn2)NC1=O [PL8177]
tmax ([2]; rat F, 1.0 mg/kg sc daily, Day 14 (truncated curve, 3 data points)): 30 min
tmax ([2]; rat F, 1.0 mg/kg sc daily, Day 28): 30 min
tmax ([2]; rat F, 5.0 mg/kg sc daily, Day 14 (truncated curve, 3 data points)): 60 min
tmax ([2]; rat F, 25.0 mg/kg sc daily, Day 14 (truncated curve, 3 data points)): 30 min
tmax ([2]; rat F, 25.0 mg/kg sc daily, Day 28): 30 min
tmax ([2]; rat M, 1.0 mg/kg sc daily, Day 1): 30 min
tmax ([2]; rat M, 1.0 mg/kg sc daily, Day 14 (truncated curve, 3 data points)): 30 min
tmax ([2]; rat M, 1.0 mg/kg sc daily, Day 28): 30 min
tmax ([2]; rat M, 5.0 mg/kg sc daily, Day 14 (truncated curve, 3 data points)): 60 min
tmax ([2]; rat M, 5.0 mg/kg sc daily, Day 28): 30 min
tmax ([2]; rat M, 25.0 mg/kg sc daily, Day 28): 15 min
AEs leading to study discontinuation, serious AEs, or severe AEs ([3]; multiple-dose arm): no reports
Most commonly reported AEs ([3]; multiple-dose arm): injection-site pain, erythema, and induration
